The source made the active and inactive calls. The rule behind the calls is not given here.
Assays:
[1] = test system: Bacillus subtilis; test: Antibacterial activity against Bacillus subtilis ATCC 6051 at 50 ug/disk by disk diffusion method; format: functional, organism-based
In short: (§1)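 Standard paper-disk diffusion assay. Test material was loaded at 200 μg/disk, and gentamicin sulfate was run as the standard at 50 μg/disk. The C. albicans assay used the same 200 μg/disk level. The read-out was the diameter of the zone of inhibition in mm.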

[2] = test system: Candida albicans; test: Antifungal activity against Candida albicans ATCC 14053 at 200 ug/disk by disk diffusion method; format: functional, organism-based; in short: as §1
[3] = test system: Staphylococcus aureus; test: Antibacterial activity against Staphylococcus aureus ATCC 25923 at 50 ug/disk by disk diffusion method; format: functional, organism-based; in short: as §1
[4] = test system: Aspergillus flavus; test: Antifungal activity against Aspergillus flavus NRRL 6541 at 25 ug/disk by disk diffusion method; format: functional, organism-based
[5] = test system: Fusarium verticillioides; test: Antifungal activity against Fusarium verticillioides NRRL 25457 at 25 ug/disk by disk diffusion method; format: functional, organism-based
[6] = test system: Candida albicans; test: Antifungal activity against Candida albicans ATCC 14053 at 25 ug/disk by disk diffusion method; format: functional, organism-based
[7] = test system: Aspergillus flavus; test: Antifungal activity against Aspergillus flavus NRRL 6541 at 200 ug/disk by disk diffusion method; format: functional
[8] = test system: Bacillus subtilis; test: Antibacterial activity against Bacillus subtilis ATCC 6051 at 200 ug/disk by disk diffusion method; format: functional; details: for zone of inhibition at 200 µg/disc: read-out: IZ; in short: as §1
[9] = test system: Fusarium verticillioides; test: Antifungal activity against Fusarium verticillioides NRRL 25457 at 200 ug/disk by disk diffusion method; format: functional
[10] = test system: Staphylococcus aureus; test: Antibacterial activity against Staphylococcus aureus ATCC 25923 at 200 ug/disk by disk diffusion method; format: functional; details: for zone of inhibition at 200 µg/disc: read-out: IZ; in short: as §1

GENTAMICIN SULFATE
inhibition zone (IZ) [1]: 25 mm
inhibition zone (IZ) [2]: inactive
inhibition zone (IZ) [3]: 25 mm

NYSTATIN
inhibition zone (IZ) [4]: Active
inhibition zone (IZ) [5]: Active
inhibition zone (IZ) [6]: Active

C[C@@]1(CO)CCC[C@]2(C)[C@H]3C[C@@]45O[C@@H]4C(=O)[C@]4(CO)O[C@@H]4[C@]5(O)CC3=CC[C@@H]12 [HYMENOPSIN B]
inhibition zone (IZ) [2]: inactive
inhibition zone (IZ) [7]: inactive
zone of inhibition at 200 µg/disc [8]: 21 mm
inhibition zone (IZ) [9]: inactive
zone of inhibition at 200 µg/disc [10]: 21 mm

C[C@@]1(CO)CCC[C@]2(C)[C@H]3C[C@@]45O[C@@H]4[C@H](O)[C@]4(CO)O[C@@H]4[C@]5(O)CC3=CC[C@@H]12
inhibition zone (IZ) [2]: inactive
inhibition zone (IZ) [7]: inactive
inhibition zone (IZ) [8]: inactive
inhibition zone (IZ) [9]: inactive
inhibition zone (IZ) [10]: inactive

C=C1CC[C@H]2[C@](C)(CO)CCC[C@]2(C)[C@H]1C[C@@]12O[C@@H]1C(=O)[C@]1(CO)O[C@@H]1C2=O
inhibition zone (IZ) [2]: inactive
zone of inhibition at 200 µg/disc ([7]; read-out: IZ): 20 mm
zone of inhibition at 200 µg/disc [8]: 32 mm
zone of inhibition at 200 µg/disc ([9]; read-out: IZ): 20 mm
zone of inhibition at 200 µg/disc [10]: 32 mm
